Assay results as given in ChEMBL document CHEMBL5325427.
Converted amounts (≈) assume the structure as drawn. The source made the active and inactive calls. No cut-off for these calls is given here.

Key:
[1] = molecular target: Replicase polyprotein 1ab (Severe acute respiratory syndrome coronavirus 2, UniProt P0DTD1); experiment: Inhibition of recombinant SARS CoV-2 PL protease incubated for 2 hrs followed by substrate addition and measured after 1 hr by fluorescence based analysis
[2] = test system: Vero C1008; experiment: (§1) Cytotoxicity against African green monkey Vero E6 cells measured after 72 hrs by crystal violet staining based analysis; format: toxicity, cell-based; conditions: chlorocebus sabaeus, vero c1008, 72 h
Method in brief: (§2)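 Vero-E6 cells were seeded at 3 × 10^5 cells/mL, grown 24 h at 37 °C with 5% CO2, then given graded compound concentrations in triplicate for 72 h. Stocks were made in 10% DMSO in DMEM. Cells were fixed in 10% formalin, stained with 0.1% crystal violet, dissolved in methanol and read at A570. CC50 was taken by nonlinear regression of log concentration versus normalised response against untreated cells.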

[3] = test system: SARS-CoV-2; experiment: Antiviral activity against SARS-CoV-2 NRC-03-nhCoV infected in african green monkey Vero E6 cells assessed as inhibition of viral growth pre-infected cells with virus for 1 hr followed by compound addition for 1 hr and measured after 72 hrs by crystal violet staining based analysis; format: functional, organism-based; conditions: Severe acute respiratory syndrome coronavirus 2, NRC-03-nhCoV, Vero C1008
[4] = Selectivity index, ratio of CC50 for African green monkey Vero E6 cells to IC50 for antiviral activity against SARS-CoV-2 NRC-03-nhCoV infected in african green monkey Vero E6 cells; format: toxicity, cell-based, Vero C1008; conditions: read-out: Ratio CC50/IC50
[5] = Aqueous solubility of the compound in PBS buffer at pH 7.4 at 200 uM by microplate reader method; format: physicochemical
[6] = Stability in CD-1 mouse liver microsomes assessed as half life at 1 uM in presence of NADPH by LC-MS-MS analysis; format: ADME, Microsome
[7] = Stability in human liver microsomes assessed as half life at 1 uM in presence of NADPH by LC-MS-MS analysis; format: ADME, Microsome
[8] = Stability in CD-1 mouse liver microsomes assessed as compound remaining at 1 uM measured after 60 mins in absence of NADPH by LC-MS-MS analysis; format: ADME, Microsome; conditions: read-out: Stability
Method in brief: (§3)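 Compound was incubated in liver microsomes without NADPH. Percent remaining was measured after 60 min.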

[9] = Stability in human microsomes assessed as compound remaining at 1 uM measured after 60 mins in absence of NADPH by LC-MS-MS analysis; format: ADME, Microsome; conditions: read-out: Stability; method in brief: as §3
[10] = molecular target: Replicase polyprotein 1ab (Severe acute respiratory syndrome coronavirus 2) (UniProt P0DTD1); experiment: Inhibition of SARS-CoV-2 3CLpro at 10 ug/ml preincubated with enzyme for 30 mins followed by substrate addition and measured after 4 hrs by fluorescence based analysis; conditions: dose 10.0 µg/ml, time 4.5 hrs
Method in brief: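 Recombinant SARS-CoV-2 3CLpro (1.5 ng/μl) was pre-incubated with compound 30 min at RT. Fluorogenic substrate was added to a final 40 μM and incubated 4 h at RT. Fluorescence was read at Ex 360/Em 460 nm. Wells were run in triplicate and blank was subtracted.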

[11] = molecular target: Replicase polyprotein 1ab (Severe acute respiratory syndrome coronavirus 2) (UniProt P0DTD1); experiment: Inhibition of recombinant SARS CoV-2 PL protease at 25 ug/ml incubated for 2 hrs followed by substrate addition and measured after 1 hr by fluorescence based analysis relative to control; conditions: dose 25.0 µg/ml, time 3.0 hrs
[12] = as §1; format: toxicity, cell-based, Vero C1008; conditions: chlorocebus sabaeus, Vero E6 cells; method in brief: as §2

Row | SMILES | IC50 [1] [µM] | inhibition [10] | also measured
1 | CC1(C)[C@H]2COc3ccc4ccccc4c3[C@H]2N=C2SC=C(c3ccc(S(=O)(=O)N4CCOCC4)cc3)N21 | 0.121 | inactive | CC50 [2]: 43.12 µg/mL (≈ 78.7 µM); IC50 [3]: 67.6 µg/mL (≈ 123 µM); selectivity ratio [4]: 0.64; solubility at 200 µM [5]: 56.1 µM (≈ 30.7 µg/mL); t1/2 [6]: 11.2 min; t1/2 [7]: 5.7 min; remaining at 1 h, 1 µM [8]: 92%; remaining at 1 h, 1 µM [9]: 119%
2 | COC(=O)[C@@H]1CC2(C(=O)Nc3ccccc32)C2CC[C@@]3(OC)C=CC(=O)C[C@H]3N21 (stereo not given in full) | 10.3 | inactive | –
3 | COC(=O)C[C@@H]1COc2ccccc2[C@H](C(=O)NC(C)(C)C)N(CCc2c[nH]c3ccc(OC)cc23)C(=O)[C@@H]1c1nnc(-c2cccc(C(F)(F)F)c2)o1 | – | inactive | –
4 | CC1=C(c2cccc3c2OCO3)N2C(=N[C@@H]3c4c(ccc5ccccc45)OC[C@@H]3C2(C)C)S1 | 72.8 | inactive | inhibition [11]: 50%
5 | COC(=O)CC1COc2c(cc3c4c2CCCN4CCC3)-c2c(NC(C)(C)C)n3c(-c4ccc(F)cc4)c(C)sc3[n+]21 (stereo not given) | 5.57 | inactive | –
6 | COC(=O)CC1COc2c(cc3c4c2CCCN4CCC3)-c2c(NC(C)(C)C)n3c(-c4ccccc4)c(-c4ccccc4)sc3[n+]21 (stereo not given) | – | inactive | –
7 | COc1ccc2[nH]cc(CCN3C(=O)[C@H](c4nnc(-c5cccc(C(F)(F)F)c5)o4)[C@H](CC(=O)O)COc4ccccc4[C@@H]3C(=O)NC(C)(C)C)c2c1 | 1.16 | inactive | –
8 | Cc1ccc(N)cc1C(=O)N[C@H](C)c1cccc2ccccc12 | – | inactive | –
9 | COc1ccc2[nH]c3c(c2c1)C[C@]1(OC)CC[C@H]2c4c[nH]c5cccc(c45)CCN2[C@@H]1C3 | 32.6 | inactive | –
10 | FC(F)(F)Oc1ccc(N/N=C2/C=C[C@@]3(CC2)CC[C@@H]2NCCc4cccc5[nH]c3c2c45)cc1 | 27.5 | inactive | –
11 | C[C@]12C=CC(=O)C[C@H]1N1CCc3cccc4[nH]cc(c34)C1CO2 (stereo not given in full) | 19.7 | inactive | –
12 | COC(=O)[C@H](Cc1ccc(OC)c(OC)c1)N1CC(c2cc(C)ccc2O)=N[C@@H](Cc2ccc(OC)c(OC)c2)C1=O | 47.8 | inactive | inhibition [11]: 50%
13 | CO[C@@]12C=CC(=O)C[C@@H]1[n+]1c(c(NC(C)(C)C)n3c(-c4ccccc4)c(-c4ccccc4)sc31)CC2.O=S(=O)([O-])C(F)(F)F | – | inactive | CC50 at 72 h [12]: 89.7 µg/mL; IC50 [3]: 217 µg/mL; selectivity ratio [4]: 0.41
